AI-2 QS modul = Vibrio harveyi AI-2 quorum sensing modulators, primary screen, JMH597 strain, luminescence/OD600 ratio. AID 2094, 2009. activity change, % at 7.5 µM. Vibrio harveyi JMH597 AI-2 luminescence/OD600 ratio, 9 h; stronger effect = lower value; strain lacks LuxN and CqsS sensors; 0 = neutral-control median. 0.4% of 300,000 active; in the data active = activity change below about -75%, passing the limit was not always enough;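 also: luminescence divided by OD600 gain over 9 h not by final OD600 alone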
m5-HT2A agonist = mouse Htr2a agonists via beta-arrestin recruitment, primary screen, cell-based, luminescence. CHO-K1 mHTR2A beta-arrestin complementation; percent of 30 µM serotonin response. activation, % at 7.6 µM. 0.66% of 360,000 active. AID 624169, 2012;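 active = activation above a run cutoff, the mean activation of all tested compounds plus 3 SD, cut at about 14% in these data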;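 also: 0% = plate median of compound wells and 100% = 30 µM serotonin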
AHR act = AHR activators, primary screen, cell-based, luminescence, luciferase reporter, human; Aryl hydrocarbon receptor (Homo sapiens), P35869; AHR-responsive luciferase reporter cells; AID 2796, 2010; 2.5% of 320,000 active; activation, % at 5 µM; in the data active = activation above about 47%;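 also: 0% = vehicle wells and 100% = reference agonist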
Target sequence (P35869 whole entry, looked up): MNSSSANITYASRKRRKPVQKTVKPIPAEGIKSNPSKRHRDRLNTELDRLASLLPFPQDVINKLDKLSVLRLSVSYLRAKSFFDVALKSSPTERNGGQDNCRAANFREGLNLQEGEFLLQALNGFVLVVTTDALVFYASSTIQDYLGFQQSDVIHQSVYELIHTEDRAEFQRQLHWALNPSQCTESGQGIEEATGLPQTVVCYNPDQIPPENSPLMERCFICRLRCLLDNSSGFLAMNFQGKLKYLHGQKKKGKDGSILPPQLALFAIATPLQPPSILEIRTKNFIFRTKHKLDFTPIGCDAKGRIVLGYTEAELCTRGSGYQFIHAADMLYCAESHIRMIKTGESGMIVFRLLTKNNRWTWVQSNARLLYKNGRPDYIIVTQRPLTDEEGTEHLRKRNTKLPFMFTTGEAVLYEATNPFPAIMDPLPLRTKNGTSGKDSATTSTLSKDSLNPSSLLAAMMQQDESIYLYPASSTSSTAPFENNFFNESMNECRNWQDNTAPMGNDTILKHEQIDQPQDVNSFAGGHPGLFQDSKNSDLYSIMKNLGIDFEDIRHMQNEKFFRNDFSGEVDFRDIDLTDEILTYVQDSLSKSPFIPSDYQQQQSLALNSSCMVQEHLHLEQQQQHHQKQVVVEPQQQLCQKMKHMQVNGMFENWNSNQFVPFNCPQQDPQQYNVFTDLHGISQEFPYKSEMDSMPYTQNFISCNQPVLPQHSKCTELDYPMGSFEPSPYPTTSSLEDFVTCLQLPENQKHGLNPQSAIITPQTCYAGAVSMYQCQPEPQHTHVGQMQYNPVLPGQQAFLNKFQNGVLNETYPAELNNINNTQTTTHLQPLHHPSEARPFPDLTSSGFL
Tb MetRS inh = T. brucei MetRS inhibitors, primary screen, biochemical, luminescence; purified T. brucei MetRS, ATP depletion, Kinase-Glo luminescence; 0.4% of 360,000 active; inhibition, % at 11.9 µM;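 active = inhibition above a per-plate cutoff of the control wells' mean inhibition plus 3 SD, cut at about 5.5% in these data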;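 also: 0% = DMSO wells median and 100% = median of wells with control inhibitor compound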
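Material: parasite MetRS enzyme / Replication: singlicate, one well per compound / Signal: luminescence of leftover ATP / Schedule: 2 h aminoacylation at 25 °C after 15 min preincubation / Medium: HEPES-MgCl2-KCl buffer plus DTT, spermine, BSA, pyrophosphatase / Doses: 11.9 µM single point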
bovine MsrA act = bovine MsrA enzyme activators, primary screen, biochemical, absorbance, HTS. 0.3% of 360,000 active. activation, % at 10.6 µM. purified bovine MsrA, absorbance read-out. Methionine sulfoxide reductase A (Bos taurus); in the data active = activation above about 7.5%;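 also: 0% = vehicle and 100% = reference activator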
MsrA inh = bovine MsrA enzyme inhibitors, primary screen, biochemical, absorbance, HTS. Methionine sulfoxide reductase A (Bos taurus). purified bovine MsrA, absorbance read-out. inhibition, % at 15.5 µM. 0.75% of 360,000 active. AID 651718, 2012;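 also: 0% = vehicle wells with enzyme and 100% = reference inhibitor wells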
MsrA inh confirm = bovine MsrA inhibitors, retest, confirmation, biochemical, absorbance, HTS; 41% of 2,300 active; purified bovine MsrA, absorbance read-out; inhibition, % at 15.5 µM; AID 651822, 2012; shares compounds with MsrA inh;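 also: coupled to thioredoxin reductase with NADPH and selenocystamine and DMSO as substrate; 0% = vehicle only and 100% = full effect of reference inhibitor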
* = called active by the depositor; . = no result shown. Sampled rows, rich in hits. Any-hit rate of the full collection: about 4.4%. Rule as the data show it, unless noted: active = inhibition above about 4.5%; inactive = the rest.

SMILES | AI-2 QS modul | m5-HT2A agonist | AHR act | Tb MetRS inh | bovine MsrA act | MsrA inh | MsrA inh confirm
CCOc1cc(/C=N/NC(=O)C(=O)N/N=C/c2ccc(O)c(OCC)c2)ccc1O | 20 | 3 | 13 | 0 | -4 | 5.5* | 4
Cc1cc(=O)oc(C)c1C(=O)Nc1cccc2ccccc12 | 5 | 0 | 1 | 0 | -2 | -1 | .
C=CC[C@H](CC(=O)OC(C)(C)C)C(=O)OC[C@H]1CCCN1C(=O)[C@@H](CC=C)CC(=O)N(CCO)Cc1ccccc1 | . | 6 | -1 | 0 | 0 | -1 | .
CN1C(=O)[C@@]2(O[C@H]3[C@H]4C=C[C@@H]([C@H]5C(=O)N(Cc6ccccc6)C(=O)[C@@H]45)N3C3=C2C(=O)CC3)c2ccccc21 | . | . | . | . | . | 0 | .
CC1(C)CC(=O)C(C=Nc2ccc(O)cc2)=C(O)C1 | 23 | 0 | 0 | -1 | -4 | 5.4* | 4
Cc1ccccc1C(=O)/C=C1\NC(=O)CS1 | 9 | -2 | 21 | 0 | -6 | 6.3* | 6.6*
COc1ccc(CCN(C)C(=O)c2ccc(S(=O)(=O)Nc3ccccc3F)cc2)cc1OC | 18 | 1 | 1 | -1 | -4 | 0 | .
Cc1ccc(/C(CSc2nccn2-c2ncc(C(F)(F)F)cc2Cl)=N\O)cc1 | -6 | 2 | 31 | 0 | 1 | 8.6* | 0
CN1C[C@H]2CON(C)[C@H]2C[C@H]1c1cccc(N2CCOCC2)c1 | . | 0 | . | 1 | 0 | -1 | .
O=C1NC(=S)N/C1=C/c1cc([N+](=O)[O-])ccc1N1CCOCC1 | 14 | -2 | 3 | 0 | -4 | 5.0* | 3
O=C(c1ccccc1)N1CCN(c2ccc([N+](=O)[O-])c(NCc3cccnc3)c2)CC1 | 15 | 3 | 25 | 1 | -5 | 1 | .
O=C1COc2ccc(C(=O)COC(=O)Cc3c(F)cccc3Cl)cc2N1 | . | 1 | . | 0 | -4 | -1 | .
CC(/C=N/NC(=O)c1sc(N)nc1C)=C\c1ccccc1 | 10 | -5 | -10 | 0 | -4 | 6.7* | 4
Cn1c(C(=O)O)cc2c(=O)n3ccccc3nc21 | 36 | 3 | 4 | -1 | -8 | 5.3* | 2
Cc1[nH]nc2c1C(c1cccc(C(F)(F)F)c1)N(Cc1ccccc1)C2=O (centres undefined) | . | . | . | . | . | 0 | .
CCOC(=O)c1c(C)n(C)c2ccc(OC)c(NC(=O)c3cccs3)c12 | 14 | -1 | 20 | 0 | -2 | 2 | .
Cc1ccc(S(=O)(=O)N(C)C[C@@H]2OCCCC[C@H](C)Oc3ccc(NC(=O)Nc4ccc(F)cc4)cc3C(=O)N([C@H](C)CO)C[C@H]2C)cc1 | . | -1 | . | 0 | 0 | 0 | .
COC(=O)[C@]12C[C@H](CC(=O)NCC34CC5CC(CC(C5)C3)C4)C(=O)N(CCC3=CCCCC3)C1=C[C@H](COCc1ccccc1)O[C@@H]2C | . | . | . | . | . | 0 | .
O=C(NC1CC1)c1sccc1-n1cccc1 | -3 | -1 | -1 | -1 | -3 | 0 | .
C[C@@H]1CN(c2ccc(N3CCNC[C@@H]3C)cc2C#N)C[C@H](C)O1 | . | . | . | . | . | 1 | .
CNC(=S)NNC(=O)c1cccn(Cc2ccc(Cl)cc2Cl)c1=O | 3 | . | 2 | . | . | 1 | .
CN(C)c1ccc(/C=N/NC(=O)C(=O)N2CCCCCC2)cc1 | . | 7 | 12 | 0 | -4 | 4.7* | 5.9*
COc1ccc(/C=N/N(C)c2cc(=O)n(C)c(=O)[nH]2)cc1OC | 30 | 5 | 20 | -1 | -4 | 11* | 7.0*
CC(=O)N1CCN(CCN2C(C)=CC(=C(C#N)C#N)C=C2C)CC1 | 8 | 11 | 0 | 0 | -11 | 3 | .
CCC(C)NC(=O)C1CCC(CNS(=O)(=O)c2cccc3nsnc23)CC1 (centres undefined) | 21 | 3 | 2 | 0 | -4 | . | .
O=C(NCc1ccccc1Cl)[C@@H]1CCCN1S(=O)(=O)c1ccc(Cl)cc1 | . | 1 | -1 | 0 | -10 | 0 | .
N#C/C(=C\c1cccs1)C(=O)NCc1cccnc1 | 8 | 3 | 10 | -1 | -9 | 5.5* | 4
N/C(=N\N=C\c1ccco1)SC1CC(=O)N(c2ccccc2)C1=O (centres undefined) | 7 | 2 | 1 | 0 | -4 | 6.8* | 4

Screens: PubChem, several laboratories
